Source: article PMC4646787 (Science Advances, 2015)
Non-standard residues stand in square brackets, D forms with d. Residues, ends and D or L forms follow the SMILES beside them. sY = N[C@@H](Cc1ccc(OS(=O)(=O)O)cc1)C(=O)O

Columns and labels:
XA21 [1] = target: T1, XA21 (Oryza sativa subsp. indica, UniProt Q1MX30); assay: ROS production; type: cell-based, rice (Oryza sativa ssp. japonica)
T1 sequence (Q1MX30 24-1025): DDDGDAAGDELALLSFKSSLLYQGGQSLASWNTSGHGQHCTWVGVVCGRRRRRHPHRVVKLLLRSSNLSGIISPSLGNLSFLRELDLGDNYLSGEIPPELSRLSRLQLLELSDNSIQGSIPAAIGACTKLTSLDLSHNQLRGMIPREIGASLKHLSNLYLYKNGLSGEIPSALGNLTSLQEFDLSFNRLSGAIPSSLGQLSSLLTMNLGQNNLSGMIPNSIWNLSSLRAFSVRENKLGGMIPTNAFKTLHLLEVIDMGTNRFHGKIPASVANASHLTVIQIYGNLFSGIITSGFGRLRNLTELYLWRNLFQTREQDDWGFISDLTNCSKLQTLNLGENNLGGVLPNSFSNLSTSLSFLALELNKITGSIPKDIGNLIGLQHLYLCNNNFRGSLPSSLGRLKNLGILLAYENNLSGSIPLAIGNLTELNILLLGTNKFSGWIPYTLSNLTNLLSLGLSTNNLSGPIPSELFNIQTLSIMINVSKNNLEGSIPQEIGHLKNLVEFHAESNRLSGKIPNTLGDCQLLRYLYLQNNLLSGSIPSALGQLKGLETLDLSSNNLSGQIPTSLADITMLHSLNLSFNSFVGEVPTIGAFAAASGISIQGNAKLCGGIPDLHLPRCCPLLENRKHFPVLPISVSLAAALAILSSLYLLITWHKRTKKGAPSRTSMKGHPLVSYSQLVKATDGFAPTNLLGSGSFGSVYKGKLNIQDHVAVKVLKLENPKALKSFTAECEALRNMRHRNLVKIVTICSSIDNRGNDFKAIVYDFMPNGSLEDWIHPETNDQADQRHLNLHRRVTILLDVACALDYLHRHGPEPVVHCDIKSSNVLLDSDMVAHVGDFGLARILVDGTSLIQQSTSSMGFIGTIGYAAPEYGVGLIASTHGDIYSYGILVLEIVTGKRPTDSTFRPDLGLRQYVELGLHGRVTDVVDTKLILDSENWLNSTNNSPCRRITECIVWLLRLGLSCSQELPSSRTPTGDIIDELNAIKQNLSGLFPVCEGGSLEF
Method in brief: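 Leaves of 4- to 6-week-old hydroponic Kitaake and Ubi::XA21 plants were cut along the midvein into 1–1.5 mm pieces and floated overnight on autoclaved ddH2O. Two pieces per well went into L-012 plus horseradish peroxidase (0.5 to 2 mg/ml), with peptide or mock (ddH2O or peptide buffer). Chemiluminescence was read for 3 h at 0.5 s per reading, n = 6. EC50 was the half-maximal total 3-h ROS over a peptide concentration series.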

XA21 [2] = target: T1, XA21; assay: Ethylene production in Ubi::XA21 rice leaves; type: cell-based, rice (Oryza sativa ssp. japonica); details: 1 μM peptide, 4 hours, gas chromatography, n = 3, Fig. 3C
Method in brief: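 Ubi::XA21 Kitaake plants (3–4 weeks, hydroponic) were used. Leaves were cut into ~0.3 to 0.5 mm strips and floated on water overnight at room temperature. Strips were then incubated with water or peptide (1 μM) in sealed tubes. Ethylene accumulated in the headspace over 4 h was measured by gas chromatography.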

EC50 (XA21 [1]) [nM]	Ethylene production, result in words (XA21 [2])	Molecule
~30	–	CC(C)C[C@H](N)C(=O)N[C@@H](Cc1c[nH]c2ccccc12)C(=O)N[C@@H](CCCCN)C(=O)N[C@@H](Cc1c[nH]cn1)C(=O)N[C@H](C(=O)NCC(=O)NCC(=O)NCC(=O)N[C@@H](CC(=O)O)C(=O)N[C@@H](Cc1ccc(OS(=O)(=O)O)cc1)C(=O)N1CCC[C@H]1C(=O)N1CCC[C@H]1C(=O)N1CCC[C@H]1C(=O)NCC(=O)N[C@@H](C)C(=O)N[C@@H](CC(N)=O)C(=O)N1CCC[C@H]1C(=O)N[C@@H](CCCCN)C(=O)N[C@@H](Cc1c[nH]cn1)C(=O)N[C@@H](CC(=O)O)C(=O)N1CCC[C@H]1C(=O)N1CCC[C@H]1C(=O)N1CCC[C@H]1C(=O)N[C@@H](CCCNC(=N)N)C(=O)O)C(C)C [RaxX24-sY] (H-LWKHVGGGD[sY]PPPGANPKHDPPPR-OH; N-terminus and C-terminus assumed)
–	but not RaxX21-Y	HVGGGDYPPPGANPKHDPPPR [RaxX21-Y]
